Measurements taken from ChEMBL document CHEMBL1275475, “Potent in vitro activity of tomopenem (CS-023) against methicillin-resistant Staphylococcus aureus and Pseudomonas aeruginosa” (Antimicrob Agents Chemother, 2008).
In brackets after ≈: the same amount, converted by molar mass.

Experiments:
[1] = system: Staphylococcus aureus; assay: Antibacterial activity against methicillin-resistant Staphylococcus aureus by broth microdilution method; assay type: functional
Summary of the method: (§1)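 Standard broth microdilution in cation-adjusted Mueller-Hinton broth (25 mg Ca2+ and 12.5 mg Mg2+ per liter), inoculum 4×10^5 CFU/ml. Isolates were 60 German MRSA clinical strains, and penicillinase-plasmid-cured MRSA 123-1 and 12386-1. QC strain was S. aureus ATCC 29213.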

[2] = system: Pseudomonas aeruginosa; assay: Antibacterial activity against Pseudomonas aeruginosa clinical isolates by broth microdilution method; assay type: functional
Summary of the method: (§2)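 Broth microdilution in cation-adjusted Mueller-Hinton broth (25 mg Ca2+ and 12.5 mg Mg2+ per liter), inoculum 4×10^5 CFU/ml. MIC was the lowest concentration completely inhibiting visible growth in wells. European clinical isolates were tested with S. aureus ATCC 29213 and P. aeruginosa ATCC 27853 as quality controls. PAO1-derived mutants were run in duplicate.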

[3] = system: Pseudomonas aeruginosa; assay: Antibacterial activity against meropenem-resistant Pseudomonas aeruginosa clinical isolates by broth microdilution method; assay type: functional
Summary of the method: (§3)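 Standard broth microdilution in cation-adjusted Mueller-Hinton broth (25 mg Ca2+ and 12.5 mg Mg2+ per liter), inoculum 4×10^5 CFU/ml. MIC is the lowest concentration completely inhibiting […] growth in wells. […] P. aeruginosa ATCC 27853 serves as QC strain.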

[4] = system: Staphylococcus aureus; assay: Antibacterial activity against methicillin-resistant Staphylococcus aureus 123-1 expressing PBP 2a by broth microdilution method; assay type: functional; summary of the method: as §1
[5] = system: Staphylococcus aureus; assay: Antibacterial activity against methicillin-resistant Staphylococcus aureus 12386-1 expressing PBP 2a by broth microdilution method; assay type: functional; summary of the method: as §1
[6] = biological target: T1, MecA (Staphylococcus aureus, UniProt Q7DHH4); assay: Binding affinity to PBP2a in methicillin-resistant Staphylococcus aureus 123-1 by [14C]benzylpenicillin labelled competitive assay
T1 sequence (Q7DHH4 whole entry): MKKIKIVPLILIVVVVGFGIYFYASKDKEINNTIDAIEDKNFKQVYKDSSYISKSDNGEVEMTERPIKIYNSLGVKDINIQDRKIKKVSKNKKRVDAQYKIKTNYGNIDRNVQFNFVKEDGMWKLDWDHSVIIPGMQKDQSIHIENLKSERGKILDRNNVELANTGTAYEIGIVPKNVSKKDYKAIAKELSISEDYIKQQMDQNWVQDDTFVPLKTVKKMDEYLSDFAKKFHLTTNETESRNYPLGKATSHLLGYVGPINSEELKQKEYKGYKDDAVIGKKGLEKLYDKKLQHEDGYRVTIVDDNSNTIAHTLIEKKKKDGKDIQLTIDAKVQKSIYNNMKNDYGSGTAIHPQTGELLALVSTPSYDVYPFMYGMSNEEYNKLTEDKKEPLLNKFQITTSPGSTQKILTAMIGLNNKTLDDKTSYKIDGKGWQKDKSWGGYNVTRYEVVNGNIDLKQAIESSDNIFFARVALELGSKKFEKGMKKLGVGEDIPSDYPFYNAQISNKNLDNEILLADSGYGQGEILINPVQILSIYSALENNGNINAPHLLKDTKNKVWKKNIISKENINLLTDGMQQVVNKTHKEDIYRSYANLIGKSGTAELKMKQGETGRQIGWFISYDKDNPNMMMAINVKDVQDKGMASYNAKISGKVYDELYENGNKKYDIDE
Summary of the method: (§4)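 Competition against [14C]benzylpenicillin. Membranes came from penicillinase-plasmid-cured MRSA lysed with lysostaphin (100 μg/ml), DNase (1 μg/ml) and sonication in 50 mM sodium phosphate, 10 mM MgCl2, pH 7.0. They were collected at 5,000 × g for 10 min, then 100,000 × g for 60 min, at final 8 mg/ml protein. Compound was added for 30 min, then label for 30 min, at 37°C. IC50 for 50% label-binding inhibition to PBP 2a was read by imaging analyzer.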

[7] = biological target: T1, MecA; assay: Binding affinity to PBP2a in methicillin-resistant Staphylococcus aureus 12386-1 by [14C]benzylpenicillin labelled competitive assay; summary of the method: as §4
[8] = system: Pseudomonas aeruginosa; assay: Antibacterial activity against Pseudomonas aeruginosa PAO1 by broth microdilution method; assay type: functional
Summary of the method: (§5)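 Standard broth microdilution in cation-adjusted Mueller-Hinton broth (25 mg Ca2+ and 12.5 mg Mg2+ per liter), inoculum 4×10^5 CFU/ml, against P. aeruginosa PAO1 or its laboratory mutants with defined resistance mechanisms. MIC was the lowest concentration completely inhibiting […] growth in wells. Determinations were done in duplicate.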

[9] = system: Pseudomonas aeruginosa; assay: Antibacterial activity against beta-lactamase-overproducing Pseudomonas aeruginosa N043 by broth microdilution method; assay type: functional; summary of the method: as §5
[10] = system: Pseudomonas aeruginosa; assay: Antibacterial activity against OprD-deficient Pseudomonas aeruginosa MR08 by broth microdilution method; assay type: functional; summary of the method: as §5
[11] = system: Pseudomonas aeruginosa; assay: Antibacterial activity against MexA-MexB-OprM-overproducing Pseudomonas aeruginosa OCR1 by broth microdilution method; assay type: functional; summary of the method: as §5
[12] = system: Pseudomonas aeruginosa; assay: Antibacterial activity against beta-lactamase-overproducing and OprD-deficient Pseudomonas aeruginosa N044 by broth microdilution method; assay type: functional; summary of the method: as §5
[13] = system: Pseudomonas aeruginosa; assay: Antibacterial activity against beta-lactamase and MexA-MexB-OprM-overproducing Pseudomonas aeruginosa N045 by broth microdilution method; assay type: functional; summary of the method: as §2
[14] = system: Pseudomonas aeruginosa; assay: Antibacterial activity against MexA-MexB-OprM-overproducing and OprD-deficient Pseudomonas aeruginosa N041 by broth microdilution method; assay type: functional; summary of the method: as §5
[15] = system: Pseudomonas aeruginosa; assay: Antibacterial activity against Pseudomonas aeruginosa COR6 expressing MexC-MexD-OprJ gene by broth microdilution method; assay type: functional; summary of the method: as §5
[16] = system: Pseudomonas aeruginosa; assay: Antibacterial activity against Pseudomonas aeruginosa N091 by broth microdilution method; assay type: functional; summary of the method: as §5
[17] = system: Pseudomonas aeruginosa; assay: Ratio of MIC for Pseudomonas aeruginosa N043 to MIC for Pseudomonas aeruginosa PAO1; assay type: functional
Summary of the method: (§6)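 MICs were measured for PAO1-derived resistance mutants and the parent PAO1 by broth microdilution in cation-adjusted Mueller-Hinton broth (25 mg/liter Ca2+, 12.5 mg/liter Mg2+), inoculum 4×10^5 CFU/ml, in duplicate. MIC was the lowest concentration with complete growth inhibition. The ratio is the mutant MIC divided by the PAO1 MIC.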

[18] = system: Pseudomonas aeruginosa; assay: Ratio of MIC for Pseudomonas aeruginosa MR08 to MIC for Pseudomonas aeruginosa PAO1; assay type: functional; summary of the method: as §6
[19] = system: Pseudomonas aeruginosa; assay: Ratio of MIC for Pseudomonas aeruginosa OCR1 to MIC for Pseudomonas aeruginosa PAO1; assay type: functional; summary of the method: as §6
[20] = system: Pseudomonas aeruginosa; assay: Ratio of MIC for Pseudomonas aeruginosa N044 to MIC for Pseudomonas aeruginosa PAO1; assay type: functional; summary of the method: as §6
[21] = system: Pseudomonas aeruginosa; assay: Ratio of MIC for Pseudomonas aeruginosa N045 to MIC for Pseudomonas aeruginosa PAO1; assay type: functional; summary of the method: as §6
[22] = system: Pseudomonas aeruginosa; assay: Ratio of MIC for Pseudomonas aeruginosa N041 to MIC for Pseudomonas aeruginosa PAO1; assay type: functional; summary of the method: as §6
[23] = system: Pseudomonas aeruginosa; assay: Ratio of MIC for Pseudomonas aeruginosa COR6 to MIC for Pseudomonas aeruginosa PAO1; assay type: functional; summary of the method: as §6
[24] = system: Pseudomonas aeruginosa; assay: Ratio of MIC for Pseudomonas aeruginosa N092 to MIC for Pseudomonas aeruginosa PAO1; assay type: functional; summary of the method: as §6
[25] = system: Pseudomonas aeruginosa; assay: Antibacterial activity against Pseudomonas aeruginosa N092 expressing MexE-MexF-OprN gene and OprD mutant gene and harboring nfxC mutant gene by broth microdilution method
[26] = system: Pseudomonas aeruginosa; assay: Antibacterial activity against imipenem-resistant Pseudomonas aeruginosa clinical isolates by broth microdilution method; assay type: functional; summary of the method: as §3

Row | Compound | MIC50 [1] | MIC90 [1] | MIC50 [2] | MIC90 [2] | MIC [4] | MIC [5] | IC50 [6] | IC50 [7] | MIC [8] | MIC [9] | MIC [10] | MIC [11] | MIC [12] | MIC [13] | MIC [14] | MIC [15] | MIC [16] | Ratio [17] | Ratio [18] | MIC [25] | other results
1 | C[C@@H](O)[C@H]1C(=O)N2C(C(=O)O)=C(S[C@@H]3CN[C@H](C(=O)N(C)C)C3)[C@H](C)[C@H]12 [MEROPENEM] | 8 µg/mL (≈ 20.9 µM) | 32 µg/mL (≈ 83.4 µM) | 1 µg/mL (≈ 2.61 µM) | 16 µg/mL (≈ 41.7 µM) | 32 µg/mL (≈ 83.4 µM) | 16 µg/mL (≈ 41.7 µM) | 339 µM | 138 µM | 0.5 µg/mL (≈ 1.3 µM) | 1 µg/mL (≈ 2.61 µM) | 4 µg/mL (≈ 10.4 µM) | 2 µg/mL (≈ 5.22 µM) | 16 µg/mL (≈ 41.7 µM) | 2 µg/mL (≈ 5.22 µM) | 16 µg/mL (≈ 41.7 µM) | 0.5 µg/mL (≈ 1.3 µM) | 0.5 µg/mL (≈ 1.3 µM) | 2 | 8 | 1 µg/mL (≈ 2.61 µM) | MIC [3]: ≥ 16 µg/mL; Ratio [19]: 4; Ratio [20]: 32; Ratio [21]: 4; Ratio [22]: 32; Ratio [23]: 1; Ratio [24]: 2
2 | C[C@@H](O)[C@H]1C(=O)N2C(C(=O)O)=C(SCCNC=N)C[C@H]12 [IMIPENEM ANHYDROUS] | 4 µg/mL (≈ 13.4 µM) | > 32 µg/mL | 2 µg/mL (≈ 6.68 µM) | 32 µg/mL (≈ 107 µM) | 32 µg/mL (≈ 107 µM) | 16 µg/mL (≈ 53.4 µM) | 568 µM | 254 µM | 1 µg/mL (≈ 3.34 µM) | 1 µg/mL (≈ 3.34 µM) | 16 µg/mL (≈ 53.4 µM) | 1 µg/mL (≈ 3.34 µM) | 32 µg/mL (≈ 107 µM) | 1 µg/mL (≈ 3.34 µM) | 8 µg/mL (≈ 26.7 µM) | 0.5 µg/mL (≈ 1.67 µM) | 1 µg/mL (≈ 3.34 µM) |  |  | 4 µg/mL (≈ 13.4 µM) | MIC [26]: ≥ 16 µg/mL
3 | C[C@@H](O)[C@H]1C(=O)N2C(C(=O)O)=C(S[C@H]3C[C@@H](C(=O)N4CC[C@H](NC(=O)CNC(=N)N)C4)N(C)C3)[C@H](C)[C@H]12 [TOMOPENEM] | 4 µg/mL (≈ 7.44 µM) | 8 µg/mL (≈ 14.9 µM) | 0.5 µg/mL (≈ 0.93 µM) | 4 µg/mL (≈ 7.44 µM) | 8 µg/mL (≈ 14.9 µM) | 8 µg/mL (≈ 14.9 µM) | 9.86 µM | 5.39 µM | 0.25 µg/mL (≈ 0.465 µM) | 0.5 µg/mL (≈ 0.93 µM) | 1 µg/mL (≈ 1.86 µM) | 0.5 µg/mL (≈ 0.93 µM) | 8 µg/mL (≈ 14.9 µM) | 1 µg/mL (≈ 1.86 µM) | 2 µg/mL (≈ 3.72 µM) | 0.25 µg/mL (≈ 0.465 µM) | 0.25 µg/mL (≈ 0.465 µM) | 2 | 4 | 0.5 µg/mL (≈ 0.93 µM) | Ratio [19]: 2; Ratio [20]: 32; Ratio [21]: 4; Ratio [22]: 8; Ratio [23]: 1; Ratio [24]: 2
